In PMC12137120 (Nature, 2025):
Residue numbers refer to the chain shown, from its start.

Legend:
SHOC2(WT)–NRAS(Q61K) = molecular target: T1, SHOC2(WT)–NRAS(Q61K) (Homo sapiens, UniProt Q9UQ13); assay: SHOC2–NRAS; assay type: cell-based
T1 sequence (Q9UQ13 1-582): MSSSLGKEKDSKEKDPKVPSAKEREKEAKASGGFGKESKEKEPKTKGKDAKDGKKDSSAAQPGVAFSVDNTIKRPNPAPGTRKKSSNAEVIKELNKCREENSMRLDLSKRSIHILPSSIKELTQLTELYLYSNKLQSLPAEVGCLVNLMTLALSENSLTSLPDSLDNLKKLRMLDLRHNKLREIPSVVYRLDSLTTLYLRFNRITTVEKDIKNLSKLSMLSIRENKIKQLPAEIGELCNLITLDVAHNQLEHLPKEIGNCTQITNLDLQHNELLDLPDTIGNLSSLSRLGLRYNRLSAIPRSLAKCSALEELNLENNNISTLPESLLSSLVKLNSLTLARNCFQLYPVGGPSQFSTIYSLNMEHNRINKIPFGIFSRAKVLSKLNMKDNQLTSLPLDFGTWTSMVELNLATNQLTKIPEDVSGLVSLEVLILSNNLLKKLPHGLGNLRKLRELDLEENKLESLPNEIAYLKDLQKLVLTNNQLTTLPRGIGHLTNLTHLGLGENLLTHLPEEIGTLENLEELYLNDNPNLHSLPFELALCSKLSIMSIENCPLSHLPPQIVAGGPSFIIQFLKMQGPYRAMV
Method in brief: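 Monoclonal HEK 293T lines stably expressed full-length SHOC2–SmBiT with LgBiT–NRAS(Q61K); a SmBiT–128-aa linker–LgBiT line served as control. Cells were kept in DMEM with 10% FCS. 20,000 cells per well were seeded in medium with 0.1% FCS and held 2 h at 37 °C. Test compound was given for 4 h (seven-point 1:3, 30 µM to 40 nM). Medium was then replaced with phenol-red-free Opti-MEM plus NanoGlo Live substrate (1:60). n = 3 biological samples.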

MELJUSO cells [1] = assay: Incucyte 3D cell proliferation; assay type: cell-based, human; settings: RAS(Q61L) melanoma MELJUSO; twice-a-week treatment, 30 µM
Method in brief: (§1)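 Cells were seeded in sextuplicate in ultralow-attachment round-bottom plates in 10% FCS medium, spun 3 min at 200g and left 24 h to form spheroids or aggregates. They were dosed with 30 µM test compound or DMSO twice weekly at 37 °C, 5% CO2, and imaged by Incucyte every 6 h for three weeks at ×10. Data are mean ± s.d., n = 6; two independent experiments.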

SHOC2 (80–582) = molecular target: T2, SHOC2 (80–582) (Homo sapiens, UniProt Q9UQ13); assay: SPR to assess affinity of low-molecular-weight ligands on immobilized SHOC2; assay type: binding; settings: versus (R)-5
T2 sequence (Q9UQ13 80-582): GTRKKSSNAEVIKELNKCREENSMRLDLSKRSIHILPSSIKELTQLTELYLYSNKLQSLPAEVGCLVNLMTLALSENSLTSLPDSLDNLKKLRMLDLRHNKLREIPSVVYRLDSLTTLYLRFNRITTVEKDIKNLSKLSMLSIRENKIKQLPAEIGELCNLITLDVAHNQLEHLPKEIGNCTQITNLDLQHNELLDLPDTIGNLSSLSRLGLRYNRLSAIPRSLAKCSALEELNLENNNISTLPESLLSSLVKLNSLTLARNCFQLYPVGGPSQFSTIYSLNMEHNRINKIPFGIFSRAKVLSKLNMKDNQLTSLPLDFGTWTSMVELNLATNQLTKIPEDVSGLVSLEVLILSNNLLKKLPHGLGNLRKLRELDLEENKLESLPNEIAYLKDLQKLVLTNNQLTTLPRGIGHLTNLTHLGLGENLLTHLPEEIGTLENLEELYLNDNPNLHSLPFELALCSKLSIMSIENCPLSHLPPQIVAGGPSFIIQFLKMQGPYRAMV

SHOC2–NRAS(Q61R) = molecular target: T3, SHOC2–NRAS(Q61R) (Homo sapiens, UniProt Q9UQ13); assay: TR-FRET competitive binding assay SHOC2–NRAS Q61R:GTP; settings: versus (R)-5
T3 sequence (Q9UQ13 1-582): T1 sequence (Q9UQ13 1-582)

SHOC2(G290A)–NRAS(Q61K) = molecular target: T4, SHOC2(G290A)–NRAS(Q61K) (Homo sapiens, UniProt Q9UQ13, G290A); assay: SHOC2; assay type: cell-based
T4 sequence (Q9UQ13 1-582 G290A): T1 sequence (Q9UQ13 1-582) with G290A
Method in brief: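 HEK 293T cells were plated at 20,000 per well and incubated overnight at 37 °C, 5% CO2. They were then transiently transfected with SHOC2(G290A)–SmBiT and LgBiT–NRAS(Q61K) and incubated overnight again. Test compound was added for 4 h as a seven-point 1:3 series from 10 µM […], from stock in DMSO/H2O 90:10. NanoGlo Live substrate (1:60 in phenol-red-free Opti-MEM) was then added.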

A375 cells [2] = assay: Incucyte 3D cell proliferation; assay type: cell-based, human; settings: BRAF(V600E) melanoma A375; twice-a-week treatment, 30 µM
Method in brief: as §1

[3] = tested on: RAS mutant and wild-type cell lines; assay: Immunoblot of MAPK signalling in a panel of RAS mutant and wild-type cell lines; assay type: cell-based, human; settings: 4 h, 30 µM
[4] = tested on: RAS mutant and RAS WT cell lines; assay: Incucyte 3D cell proliferation, panel of RAS mutant and RAS WT cell lines; assay type: cell-based, human; settings: 30 µM
Method in brief: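 For spheroid or aggregate formation, cells were seeded in sextuplicate in ultralow-attachment round-bottom plates in 10% FCS medium, centrifuged 3 min at 200g and left 24 h. They were treated with 30 µM test compound or DMSO at 37 °C, 5% CO2, and imaged on an Incucyte every 6 h for three weeks at ×10.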

A375 cells [5] = assay: Immunoblot of MAPK signalling; assay type: cell-based, human; settings: BRAF(mut) melanoma cells A375, 30 µM, time course
Method in brief: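 A375 cells got 30 µM test compound and were collected at several time points. They were cleared at 13,000 rpm, 4 °C, 20 min, protein was quantified by BCA, and samples were immunoblotted. Two independent experiments were run.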

GTP-loaded RAS = assay: Active RAS pull-down assay; assay type: cell-based, human; settings: Mel Juso and A375 cells, 30 µM, 2 h and 4 h
Method in brief: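 Cells were treated with 30 µM test compound or DMSO for 2 h and 4 h, then lysed per the kit. 400 µg lysate was rotated with Raf-RBD beads for 1 h at 4 °C. Bound protein was eluted in 2× Laemmli buffer, boiled 5 min at 95 °C and immunoblotted alongside total lysates. Two independent experiments were run.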

Mel Juso cell line = assay: RNA-seq global transcriptome analysis; assay type: cell-based, human; settings: 4 h and 24 h, 30 µM and 100 µM
SHOC2(G290A)–NRAS(Q61R) = molecular target: T5, SHOC2(G290A)–NRAS(Q61R) (Homo sapiens, UniProt Q9UQ13, G290A); assay: TR-FRET assay with resistant mutant SHOC2; assay type: binding
T5 sequence (Q9UQ13 1-582 G290A): T1 sequence (Q9UQ13 1-582) with G290A

MELJUSO cells [6] = assay: Immunoblot of MAPK signalling; assay type: cell-based, human
Method in brief: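 MELJUSO cells were treated either with increasing doses for 24 h or with 30 µM over a time course. Lysis was in 1% Triton X-100/Tris-HCl pH 7.4/NaCl/EDTA buffer with phosphatase and protease inhibitors, then clearing at 13,000 rpm, 4 °C, 20 min and BCA protein assay. Immunoblots of the time course were quantified by densitometry as pCRAF/CRAF and pERK/ERK. Two independent experiments were run.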

SMILES | activity in SHOC2(WT)–NRAS(Q61mut) NanoBiT assay (SHOC2(WT)–NRAS(Q61K)) | 3D cell proliferation (MELJUSO cells [1]) | fold higher potency in SPR assay (SHOC2 (80–582)) [fold] | fold higher potency in TR-FRET assay (SHOC2–NRAS(Q61R)) [fold] | activity in SHOC2(G290A)–NRAS(Q61mut) NanoBiT assay (SHOC2(G290A)–NRAS(Q61K)) | 3D cell proliferation (A375 cells [2]) | MAPK signalling in EGFRΔex19 cells [3] | MAPK signalling in wild-type RTK/RAS or BRAF(V600E) mutant cell lines [3] | MAPK signalling in RAS mutant settings ([3]; Q61L, G12D and G12C mutant conditions) | 3D proliferation in wild-type RAS settings ([4]; including EGFRΔex19 cells) | 3D proliferation of RAS mutant models ([4]; prolonged treatment) | pERK or pMEK inhibition (A375 cells [5]) | RAS–GTP loading (GTP-loaded RAS) | transcriptome changes, RAS/MAPK-associated genes (Mel Juso cell line) | activity in SHOC2(G290A)–NRAS(Q61R) TR-FRET (SHOC2(G290A)–NRAS(Q61R)) | inhibited CRAF (phospho-S259) levels (MELJUSO cells [6]; MELJUSO, 30 µM, time course) | MEK and ERK phosphorylation (MELJUSO cells [6]; NRAS(Q61mut) melanoma cells MELJUSO, 24 h increasing doses) | MAPK signalling in all cell models tested [3]
CC(C)(C(=O)O)[C@H](NC(=O)Cc1cccc(I)c1)c1ccc2oc(=O)[nH]c2c1 [Compound 6, (R)-3-(2-(3-iodophenyl)acetamido)-2,2-dimethyl-3-(2-oxo-2,3-dihydrobenzo[d]oxazol-5-yl)propanoic acid] | selective displacement | suppressed the cell proliferation | 10 | 10 | no activity | but not of BRAF(V600E) | only minor effects | no detectable effect | downregulated MAPK signalling | none | anti-proliferative effects | did not show any pERK or pMEK inhibition | unaffected | dose-dependent and time-dependent modulation | fully abolish compound 6 activity | increased levels | dose-dependent inhibition | –
CC(C)(C(=O)O)[C@@H](NC(=O)Cc1cccc(I)c1)c1ccc2oc(=O)[nH]c2c1 [Compound 7, (S)-3-(2-(3-iodophenyl)acetamido)-2,2-dimethyl-3-(2-oxo-2,3-dihydrobenzo[d]oxazol-5-yl)propanoic acid] | no activity | – | – | – | – | – | – | – | – | – | – | – | – | no significant changes | – | – | – | inert
